Fibroblast inh – blocks proliferation of human lung fibroblasts; LL 47 human lung fibroblast viability, ATP luminescence; stronger effect = lower value; viability, % at 10 µM; hit rate 1.1% among 85,000;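 active means viability at or below 50% in the single dose screen; inactive means viability above 50%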;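 further: compound exposure lasted 72 h before the ATP readout; 100% = median luminescence of untreated cell-only wells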
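test system = LL 47 human lung fibroblasts | amount = 1,150 fibroblasts seeded per well | medium = 15% FBS in IMEM | times = overnight cell rest, 72 h compound treatment at 37 °C | measured by = CellTiter-Glo luminescence measuring cellular ATP | read-out = viability percentage against median untreated-cell control | benchmarks = cell-only wells, no compound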
HUVEC inhibit – human endothelial cell proliferation inhibition; HUVEC proliferation, CellTiter-Glo luminescence, 72 h; stronger effect = lower value; hit rate 1.1% among 86,000; viability, % at 10 µM (by protocol);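 active means viability at or below 30%; inactive means viability above 30%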;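 further: 100% = median luminescence of DMSO-only cell control wells on each plate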
PTEN del growth – suppresses growth of cells with PTEN deletion. HCT116 PTEN-null viability, CellTiter-Glo, 60 h; stronger effect = lower value. viability, % at 10 µM. hit rate 1.2% among 140,000. AID 827;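 active means viability at or below a set limit, 4 SD under the median of all tested compounds, cut at about 3.7% in these data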;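 further: PTEN knockout HCT116 line with beta catenin targeted HCT116 as companion control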
bCat KO growth – beta-catenin-lacking colon tumor cell growth suppression; HCT116 beta-catenin knockout viability, CellTiter-Glo, 60 h; stronger effect = lower value; hit rate 1.5% among 140,000; viability, % at 10 µM;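 active means viability at or under a set limit, the compound median less 4 SD, cut at about 6% in these data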;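 further: 0% = Hyamine 1622 control at 20 µM and 100% = untreated cell control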
H69AR growth 86K – growth inhibitors of human H69AR lung tumor cells | hit rate 6% among 85,000 | AID 598 | viability, % at 10 µM | H69AR lung tumor viability, ATP luminescence, 72 h; stronger effect = lower value;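 active means viability at or below 40%; inactive means viability above 40%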;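 further: multidrug resistant small cell line overexpressing MRP-1 efflux transporter; 100% = mean luminescence of untreated control wells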
An asterisk follows results filed as active. This excerpt belongs to a sample that is enriched for hits.

Screening Brc1csc(/C=N/Nc2nc3ccccc3s2)c1 returned PTEN del growth 58 and bCat KO growth 70.
For CCCC(O)(c1ccc(Cl)cc1)C(CN1CCOCC1)c1ccccc1 (configuration not stated) the results were Fibroblast inh 96, HUVEC inhibit 106, PTEN del growth 55, bCat KO growth 51 and H69AR growth 86K 40*.
`Cc1nn(C)c(C)c1CNC(=O)c1cc2n(n1)C(C(F)(F)F)CC(c1cccs1)N2` (configuration not stated) gave Fibroblast inh 99, HUVEC inhibit 101, PTEN del growth 96, bCat KO growth 84 and H69AR growth 86K 93.
For O=C(CCc1ccccc1)Nc1cc(Cl)ccc1O the results were Fibroblast inh 97, HUVEC inhibit 79, PTEN del growth 100, bCat KO growth 96 and H69AR growth 86K 74.
COc1cccc(/C=N/Nc2cc(-n3nc(C)cc3-c3ccccc3)ncn2)c1O was read as PTEN del growth 3.5* and bCat KO growth 3.8*.
O=C(NCC1c2ccccc2CCN1C(=O)CN1C(=O)c2ccccc2C1=O)C1CCCCC1 (configuration not stated) was read as Fibroblast inh 101, HUVEC inhibit 99, PTEN del growth 103, bCat KO growth 95 and H69AR growth 86K 101.
For CCn1c(NC(=O)Nc2ccccc2OC)nc2ccccc21 the results were Fibroblast inh 95, HUVEC inhibit 90, PTEN del growth 82, bCat KO growth 88 and H69AR growth 86K 36*.
Screening CCOC(=O)c1cnc(-n2nc(C)cc2C)nc1NCCc1ccccc1 returned Fibroblast inh 45*, HUVEC inhibit 60, PTEN del growth 2.9*, bCat KO growth 2.2* and H69AR growth 86K 1.9*.
For CC(C)[C@@H]1NC(=O)c2cc([N+](=O)[O-])cc(F)c2NCCC[C@@H](C(N)=O)NC(=O)[C@H](CO)NC1=O the results were PTEN del growth 94 and bCat KO growth 100.
Screening COC(=O)C1=NN(c2ccc(Cl)cc2)C2C(=O)N(c3ccccc3OC)C(=O)C12 (configuration not stated) returned PTEN del growth 89 and bCat KO growth 89.
Screening Cn1c(=O)c2c(nc(NCc3ccc4c(c3)OCO4)n2Cc2ccc(F)cc2)n(C)c1=O returned Fibroblast inh 84, HUVEC inhibit 57, PTEN del growth 32, bCat KO growth 35 and H69AR growth 86K 23*.
For CCCn1c(CC)nc([N+](=O)[O-])c1S(=O)(=O)c1ccccc1 the results were PTEN del growth 1.2* and bCat KO growth 1.4*.
Screening COc1ccc2nc(NC(=O)CCN3C(=S)NC(C)(C)CC3C)sc2c1 (configuration not stated) returned PTEN del growth 103 and bCat KO growth 97.
Cc1cc(C)c(C(=O)CSC2=NC(N)=C(C#N)C3(CCCCC3)C2C(N)=O)cc1C (configuration not stated) was read as Fibroblast inh 101, HUVEC inhibit 90, PTEN del growth 70, bCat KO growth 81 and H69AR growth 86K 12*.
For CCCCCC(=O)O[C@]1(C(C)=O)CC[C@H]2[C@@H]3CCC4=CC(=O)CC[C@]4(C)[C@H]3CC[C@@]21C the results were Fibroblast inh 85, HUVEC inhibit 71, PTEN del growth 7, bCat KO growth 4.8* and H69AR growth 86K 4.8*.
CC(=O)Nc1cc(C(=O)N2CCN(C)CC2)ccc1Sc1ccc(C)cc1 was read as Fibroblast inh 103, HUVEC inhibit 109, PTEN del growth 103, bCat KO growth 99 and H69AR growth 86K 99.
`Nc1nnnn1/N=C/c1cc(Cl)cc(Cl)c1OCc1ccc(Cl)cc1Cl` gave Fibroblast inh 91, HUVEC inhibit 89, PTEN del growth 4, bCat KO growth 3.2* and H69AR growth 86K 22*.
CC1c2c([nH]c3ccccc23)CCC1C(=O)O (configuration not stated) was read as PTEN del growth 107 and bCat KO growth 95.
CCOC(=O)Cc1csc(NC(=O)CSc2nnnn2-c2ccc(C)cc2C)n1 was read as Fibroblast inh 105, HUVEC inhibit 94, PTEN del growth 96, bCat KO growth 103 and H69AR growth 86K 96.
Screening O=C(NC1CC1)c1cccc(Nc2ccc(-c3ccc4c(c3)OCCO4)nn2)c1 returned Fibroblast inh 83, HUVEC inhibit 73, PTEN del growth 51, bCat KO growth 56 and H69AR growth 86K 32*.
For Oc1[nH]c2ccccc2c1N=Nc1ccc(F)cc1 the results were PTEN del growth 79 and bCat KO growth 81.
For CC(=O)Oc1ccc(N(C(C)=O)S(=O)(=O)c2cccs2)c2ccccc12 the results were Fibroblast inh 112, HUVEC inhibit 4.0*, PTEN del growth 78, bCat KO growth 70 and H69AR growth 86K 1.4*.
Cc1nc(NCCc2ccccc2)c2oc3ccccc3c2n1 was read as Fibroblast inh 98, HUVEC inhibit 82, PTEN del growth 61, bCat KO growth 59 and H69AR growth 86K 69.
`Fc1ccc(Br)cc1C1C=C(c2ccc(Br)cc2)Nc2ncnn21` (configuration not stated) gave Fibroblast inh 60, HUVEC inhibit 63, PTEN del growth 31, bCat KO growth 38 and H69AR growth 86K 18*.
`CN1C(=O)C(O)(CC(=O)c2ccc(F)cc2)c2cc(Br)ccc21` (configuration not stated) gave Fibroblast inh 88, HUVEC inhibit 73, PTEN del growth 15, bCat KO growth 14 and H69AR growth 86K 25*.
`COc1ccc(-c2nnn(CC(=O)N(Cc3ccc(F)cc3)C(C(=O)NC3CCCC3)c3ccc(F)cc3)n2)cc1` (configuration not stated) gave Fibroblast inh 12*, HUVEC inhibit 64 and H69AR growth 86K 27*.
`CCCCNC(=O)C(CC)Sc1nc2sc(C(=O)OC)c(C)c2c(=O)n1N` (configuration not stated) gave PTEN del growth 55 and bCat KO growth 56.
C=C(C)COc1ccc(-c2[nH]ncc2-c2ccc(OC)c(OC)c2)c(O)c1 was read as Fibroblast inh 46*, HUVEC inhibit 45, PTEN del growth 12 and bCat KO growth 13.
For CCOC(=O)N1CCN(C(=O)c2ccc(C)c(S(=O)(=O)Nc3ccccc3)c2)CC1 the results were Fibroblast inh 89, HUVEC inhibit 93, PTEN del growth 72, bCat KO growth 82 and H69AR growth 86K 36*.
`CCOc1cc(N2CCOCC2)c(OCC)cc1NC(=O)COC(=O)c1ccccc1C` gave PTEN del growth 72 and bCat KO growth 65.
Screening Cc1ccc(C(=O)Nc2sc(C)c(C)c2C(=O)c2ccccc2)cc1 returned PTEN del growth 84 and bCat KO growth 87.
For CC(=O)Nc1ccccc1N(CC(O)Cn1c2ccccc2c2ccccc21)S(=O)(=O)c1ccc(C)cc1 (configuration not stated) the results were PTEN del growth 6 and bCat KO growth 19.
For COc1ccc(NC(=O)OCCn2c([N+](=O)[O-])cnc2C)cc1 the results were PTEN del growth 100 and bCat KO growth 94.
`Cn1c(C(=O)NCCN2CCc3ccccc3C2)cc2c(=O)n(C)c3ccccc3c21` gave Fibroblast inh 84, HUVEC inhibit 74, PTEN del growth 59, bCat KO growth 64 and H69AR growth 86K 15*.
For CCOc1cccc(C(=O)Nc2cccc(C(C)=O)c2)c1 the results were PTEN del growth 93 and bCat KO growth 96.

From PubChem
